Test results taken from ChEMBL document CHEMBL4339192, “De Novo Designed Amphipathic α-Helical Antimicrobial Peptides Incorporating Dab and Dap Residues on the Polar Face To Treat the Gram-Negative Pathogen, Acinetobacter baumannii” (J Med Chem, 2019).
Values after ≈ are worked out from the molar mass of the structure shown. Where a SMILES comes first, the peptide text is derived from it. [ ]: non-standard residue; d: D form. Dap = NC[C@H](N)C(=O)O

Assays:
Acinetobacter baumannii [1] = assay: Antibacterial activity against Acinetobacter baumannii isolate 1035794 measured after 24 hrs by microtiter dilution method; assay type: functional; conditions: isolate 1035794, 24 h
Method in brief: (§1)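 Broth microdilution in Mueller-Hinton (MH) medium. […] Plates were incubated 24 h at 37 °C. MIC was the lowest peptide concentration that inhibited growth, based on three sets of replicates.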

Acinetobacter baumannii [2] = assay: Antibacterial activity against polymyxin B/colistin-resistant Acinetobacter baumannii M89955 measured after 24 hrs by microtiter dilution method; assay type: functional; conditions: M89955, 24 h; method in brief: as §1
[3] = Therapeutic index, ratio of HC50 for human RBC to MIC for polymyxin B/colistin-resistant Acinetobacter baumannii M89949; assay type: toxicity; conditions: human red blood cells, read-out: TI
Method in brief: (§2)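 T.I. = HC50/MIC. For HC50, peptide (quantified by amino acid analysis) was two-fold serially diluted over 12 concentrations up to 1000 μg/mL. It was incubated with 1% fresh human erythrocytes in PBS, pH 7.4, for 18 h at 37 °C. After 800g centrifugation, hemoglobin was read at 570 nm against water (100%) and no-peptide (0%) controls. HC50 came from a lysis-versus-concentration plot, average of 3 replicates.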

Acinetobacter baumannii [4] = assay: Antibacterial activity against Acinetobacter baumannii isolate 1010245 measured after 24 hrs by microtiter dilution method; assay type: functional; conditions: isolate 1010245, 24 h; method in brief: as §1
Acinetobacter baumannii [5] = assay: Antibacterial activity against Acinetobacter baumannii isolate 9383370 measured after 24 hrs by microtiter dilution method; assay type: functional; conditions: isolate 9383370, 24 h; method in brief: as §1
Acinetobacter baumannii [6] = assay: Antibacterial activity against polymyxin B/colistin-resistant Acinetobacter baumannii M89963 measured after 24 hrs by microtiter dilution method; assay type: functional; conditions: M89963, 24 h; method in brief: as §1
Acinetobacter baumannii [7] = assay: Antibacterial activity against Acinetobacter baumannii isolate 952654 measured after 24 hrs by microtiter dilution method; assay type: functional; conditions: isolate 952654, 24 h; method in brief: as §1
Acinetobacter baumannii [8] = assay: Antibacterial activity against Acinetobacter baumannii isolate 1021371 measured after 24 hrs by microtiter dilution method; assay type: functional; conditions: isolate 1021371, 24 h; method in brief: as §1
Acinetobacter baumannii [9] = assay: Antibacterial activity against Acinetobacter baumannii isolate 961997 measured after 24 hrs by microtiter dilution method; assay type: functional; conditions: isolate 961997, 24 h; method in brief: as §1
[10] = Therapeutic index, ratio of HC50 for human RBC to MIC for polymyxin B/colistin-resistant Acinetobacter baumannii M89941; assay type: toxicity; conditions: human red blood cells, read-out: TI; method in brief: as §2
Acinetobacter baumannii [11] = assay: Antibacterial activity against polymyxin B/colistin-resistant Acinetobacter baumannii M89952 measured after 24 hrs by microtiter dilution method; assay type: functional; conditions: M89952, 24 h; method in brief: as §1
Acinetobacter baumannii [12] = assay: Antibacterial activity against polymyxin B/colistin-resistant Acinetobacter baumannii M89951 measured after 24 hrs by microtiter dilution method; assay type: functional; conditions: M89951, 24 h; method in brief: as §1
[13] = Therapeutic index, ratio of HC50 for human RBC to MIC for polymyxin B/colistin-resistant Acinetobacter baumannii M89952; assay type: toxicity; conditions: human red blood cells, read-out: TI; method in brief: as §2
Acinetobacter baumannii [14] = assay: Antibacterial activity against Acinetobacter baumannii isolate 1002956 measured after 24 hrs by microtiter dilution method; assay type: functional; conditions: isolate 1002956, 24 h; method in brief: as §1
Acinetobacter baumannii [15] = assay: Antibacterial activity against Acinetobacter baumannii 649 measured after 24 hrs in presence of 25% human serum by microtiter dilution method; assay type: functional; conditions: Acinetobacter baumannii, 649, 24 h
Method in brief: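 Blood strain 649 was tested by MH broth microdilution with and without 25% (v/v) human serum added to the medium. The test used a final inoculum of 5 × 10^5 cfu/mL and incubation at 37 °C. The ratio is the MIC in serum over the MIC in MH alone.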

[16] = Therapeutic index, ratio of HC50 for human RBC to MIC for polymyxin B/colistin-resistant Acinetobacter baumannii M89963; assay type: toxicity; conditions: human red blood cells, read-out: TI; method in brief: as §2
Acinetobacter baumannii [17] = assay: Antibacterial activity against Acinetobacter baumannii isolate 963618 measured after 24 hrs by microtiter dilution method; assay type: functional; conditions: isolate 963618, 24 h; method in brief: as §1
Acinetobacter baumannii [18] = assay: Antibacterial activity against Acinetobacter baumannii 649 measured after 24 hrs by microtiter dilution method; assay type: functional; conditions: Acinetobacter baumannii, 649, 24 h; method in brief: as §1
Acinetobacter baumannii [19] = assay: Antibacterial activity against Acinetobacter baumannii isolate 977751 measured after 24 hrs by microtiter dilution method; assay type: functional; conditions: isolate 977751, 24 h; method in brief: as §1
[20] = Therapeutic index, ratio of HC50 for human RBC to MIC for polymyxin B/colistin-resistant Acinetobacter baumannii M89953; assay type: toxicity; conditions: human red blood cells, read-out: TI; method in brief: as §2
Acinetobacter baumannii [21] = assay: Antibacterial activity against Acinetobacter baumannii isolate 965463 measured after 24 hrs by microtiter dilution method; assay type: functional; conditions: isolate 965463, 24 h; method in brief: as §1
Acinetobacter baumannii [22] = assay: Antibacterial activity against Acinetobacter baumannii isolate 963659 measured after 24 hrs by microtiter dilution method; assay type: functional; conditions: isolate 963659, 24 h; method in brief: as §1
Acinetobacter baumannii [23] = assay: Antibacterial activity against polymyxin B/colistin-resistant Acinetobacter baumannii M89941 measured after 24 hrs by microtiter dilution method; assay type: functional; conditions: M89941, 24 h; method in brief: as §1
Acinetobacter baumannii [24] = assay: Antibacterial activity against Acinetobacter baumannii isolate 1001611 measured after 24 hrs by microtiter dilution method; assay type: functional; conditions: isolate 1001611, 24 h; method in brief: as §1
Acinetobacter baumannii [25] = assay: Antibacterial activity against Acinetobacter baumannii isolate 1007660 measured after 24 hrs by microtiter dilution method; assay type: functional; conditions: isolate 1007660, 24 h; method in brief: as §1
Acinetobacter baumannii [26] = assay: Antibacterial activity against Acinetobacter baumannii isolate 1018887 measured after 24 hrs by microtiter dilution method; assay type: functional; conditions: isolate 1018887, 24 h; method in brief: as §1
Acinetobacter baumannii [27] = assay: Antibacterial activity against polymyxin B/colistin-resistant Acinetobacter baumannii M89953 measured after 24 hrs by microtiter dilution method; assay type: functional; conditions: M89953, 24 h; method in brief: as §1
Acinetobacter baumannii [28] = assay: Antibacterial activity against Acinetobacter baumannii isolate 1017395 measured after 24 hrs by microtiter dilution method; assay type: functional; conditions: isolate 1017395, 24 h; method in brief: as §1
Acinetobacter baumannii [29] = assay: Antibacterial activity against polymyxin B/colistin-resistant Acinetobacter baumannii M89949 measured after 24 hrs by microtiter dilution method; assay type: functional; conditions: M89949, 24 h; method in brief: as §1
Acinetobacter baumannii [30] = assay: Antibacterial activity against Acinetobacter baumannii isolate 964304 measured after 24 hrs by microtiter dilution method; assay type: functional; conditions: isolate 964304, 24 h; method in brief: as §1
Acinetobacter baumannii [31] = assay: Antibacterial activity against Acinetobacter baumannii isolate 981650 measured after 24 hrs by microtiter dilution method; assay type: functional; conditions: isolate 981650, 24 h; method in brief: as §1
[32] = Hemolytic activity against human RBC measured after 18 hrs by spectrophotometric method; assay type: ADME, cell-based, Erythrocyte; conditions: human red blood cells (erythrocytes)
Method in brief: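 Peptide (amount by amino acid analysis), two-fold serial dilutions at 12 concentrations up to 1000 μg/mL, with 1% human erythrocytes in PBS pH 7.4, 37 °C, 18 h. Unlysed cells removed by centrifugation (800g); hemoglobin read at 570 nm. Water-lysed cells = 100%, no-peptide cells = 0%. HC50 from plot of % lysis vs concentration (μM), average of 3 replicates.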

Acinetobacter baumannii [33] = assay: Antibacterial activity against Acinetobacter baumannii isolate 1010282 measured after 24 hrs by microtiter dilution method; assay type: functional; conditions: isolate 1010282, 24 h; method in brief: as §1
[34] = Therapeutic index, ratio of HC50 for human RBC to MIC for polymyxin B/colistin-resistant Acinetobacter baumannii M89955; assay type: toxicity; conditions: human red blood cells, read-out: TI; method in brief: as §2
Acinetobacter baumannii [35] = assay: Antibacterial activity against Acinetobacter baumannii isolate 1035166 measured after 24 hrs by microtiter dilution method; assay type: functional; conditions: isolate 1035166, 24 h; method in brief: as §1
[36] = Therapeutic index, ratio of HC50 for human RBC to MIC for polymyxin B/colistin-resistant Acinetobacter baumannii M89951; assay type: toxicity; conditions: human red blood cells, read-out: TI; method in brief: as §2
Acinetobacter baumannii [37] = assay: Antibacterial activity against Acinetobacter baumannii isolate 968886 measured after 24 hrs by microtiter dilution method; assay type: functional; conditions: isolate 968886, 24 h; method in brief: as §1

With `CC(=O)N[C@H](CCCCN)C(=O)N[C@H](CC(C)C)C(=O)N[C@@H](CN)C(=O)N[C@H](CO)C(=O)N[C@H](CC(C)C)C(=O)N[C@H](CC(C)C)C(=O)N[C@@H](CN)C(=O)N[C@@H](C(=O)N[C@H](CC(C)C)C(=O)N[C@H](CO)C(=O)N[C@@H](CN)C(=O)N[C@H](C)C(=O)N[C@H](CCCCN)C(=O)N[C@H](C)C(=O)N[C@H](C)C(=O)N[C@H](CCCCN)C(=O)N[C@H](CC(C)C)C(=O)N[C@@H](CN)C(=O)N[C@@H](C(=O)N[C@H](CC(C)C)C(=O)N[C@H](CC(C)C)C(=O)N[C@@H](CN)C(=O)N[C@H](C)C(=O)N[C@H](CC(C)C)C(=O)N[C@H](CO)C(=O)N[C@@H](CN)C(N)=O)[C@H](C)O)[C@H](C)O` (Ac-[dK][dL][Dap][dS][dL][dL][Dap][dT][dL][dS][Dap][dA][dK][dA][dA][dK][dL][Dap][dT][dL][dL][Dap][dA][dL][dS][Dap]-NH2) the MIC (Acinetobacter baumannii [1]) was 0.8 µM (≈ 2.09 µg/mL), the MIC (Acinetobacter baumannii [2]) was 0.8 µM (≈ 2.09 µg/mL) and the selectivity ratio [3] was > 957. It also gave an MIC (Acinetobacter baumannii [4]) of 0.8 µM (≈ 2.09 µg/mL), an MIC (Acinetobacter baumannii [5]) of 0.8 µM (≈ 2.09 µg/mL) and an MIC (Acinetobacter baumannii [6]) of 1.5 µM (≈ 3.92 µg/mL). It also gave an MIC (Acinetobacter baumannii [7]) of 1.5 µM (≈ 3.92 µg/mL), an MIC (Acinetobacter baumannii [8]) of 1.5 µM (≈ 3.92 µg/mL) and an MIC (Acinetobacter baumannii [9]) of 1.5 µM (≈ 3.92 µg/mL). The selectivity ratio [10] was > 957, the MIC (Acinetobacter baumannii [11]) was 0.8 µM (≈ 2.09 µg/mL) and the MIC (Acinetobacter baumannii [12]) was 3 µM (≈ 7.84 µg/mL). For the same compound, the selectivity ratio [13] was > 957, the MIC (Acinetobacter baumannii [14]) was 0.8 µM (≈ 2.09 µg/mL) and the MIC (Acinetobacter baumannii [15]) was 3 µM. The selectivity ratio [16] was > 957, the MIC (Acinetobacter baumannii [17]) was 0.8 µM (≈ 2.09 µg/mL) and the MIC (Acinetobacter baumannii [18]) was 0.8 µM (≈ 2.09 µg/mL). The MIC (Acinetobacter baumannii [19]) was 0.8 µM (≈ 2.09 µg/mL), the selectivity ratio [20] was > 957 and the MIC (Acinetobacter baumannii [21]) was 1.5 µM (≈ 3.92 µg/mL). For the same compound, the MIC (Acinetobacter baumannii [22]) was 1.5 µM (≈ 3.92 µg/mL), the MIC (Acinetobacter baumannii [23]) was 0.8 µM (≈ 2.09 µg/mL) and the MIC (Acinetobacter baumannii [24]) was 0.4 µM (≈ 1.05 µg/mL). The MIC (Acinetobacter baumannii [25]) was 0.8 µM (≈ 2.09 µg/mL), the MIC (Acinetobacter baumannii [26]) was 0.8 µM (≈ 2.09 µg/mL) and the MIC (Acinetobacter baumannii [27]) was 3 µM (≈ 7.84 µg/mL). For the same compound, the MIC (Acinetobacter baumannii [28]) was 1.5 µM (≈ 3.92 µg/mL), the MIC (Acinetobacter baumannii [29]) was 0.8 µM (≈ 2.09 µg/mL) and the MIC (Acinetobacter baumannii [30]) was 1.5 µM (≈ 3.92 µg/mL). For the same compound, the MIC (Acinetobacter baumannii [31]) was 0.8 µM (≈ 2.09 µg/mL), the HC50 at 18 h [32] was > 1.15 mM and the MIC (Acinetobacter baumannii [33]) was 0.8 µM (≈ 2.09 µg/mL). The selectivity ratio [34] was > 957, the MIC (Acinetobacter baumannii [35]) was 0.8 µM (≈ 2.09 µg/mL) and the selectivity ratio [36] was > 957. The MIC (Acinetobacter baumannii [37]) was 1.5 µM (≈ 3.92 µg/mL).
